Screens (PubChem BioAssay)
An excerpt weighted towards active compounds, which were near 4% of everything screened.
FAS-TE inh: inhibitors of human fatty acid synthase thioesterase domain; P49327; recombinant FAS-TE, OMFH fluorogenic substrate, fluorescence endpoint; inhibition, % at 15 µM; 360,000 compounds, 0.67% hits; AID 602261;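 active means compounds whose normalised, plate-corrected inhibition of enzyme fluorescence in the single-dose primary screen is 50% or more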;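 further: 0% = DMSO with enzyme and 100% = substrate without enzyme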
Cardio protect: myocardial damage modulation in H9c2 cells; H9c2 cardiomyocytes, H2O2 injury protection, ATPLite, 2 h; protection from H2O2 cell death, % at 20 µM; 360,000 compounds, 0.63% hits;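 active means compounds giving at least 50% protection of heart cells from peroxide-induced death in the single-dose screen, raw or plate-pattern-corrected value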;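 further: 0% = DMSO wells with peroxide and 100% = DMSO wells without peroxide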
NR3A LBD binder: modulators (binders) of human NR3A ligand-binding domain. NR3A LBD differential scanning fluorimetry, Tm shift; 0% = protein alone, 100% = glycine-bound protein. Tm shift relative to glycine control, % at 25 µM. 340,000 compounds, 2.5% hits;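 active means melting temperature shift of at least 10% of the positive control shift, at one fixed dose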
Arrestin-AP2 inh: inhibitors of human beta-arrestin and AP2 interaction | FITC-arrestin peptide / GST-AP2 beads, flow cytometry; AP2 beta2 appendage carries R879A mutation | AID 504490 | inhibition, % at 10 µM | 340,000 compounds, 0.31% hits;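 active means inhibition above a set limit, near 3 SD of compounds lacking own fluorescence, cut at about 54% in these data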;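 further: plate controls were DMSO wells for no effect and 5 µM unlabelled arrestin peptide for full effect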
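system = GST-tagged AP2 beta2-adaptin appendage (R879A) on 4 µm glutathione beads | reagent = FITC-labelled arrestin peptide probe, 50 nM final | schedule = compound with beads 12 min RT, then probe 1 h RT | signal = HyperCyt-sampled flow cytometry, FL1 channel, ex 488/em 535 nm | read-out = percent response from loss of bead-bound FITC fluorescence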
hiPSC survival: increases survival of single human iPS cells. 360,000 compounds, 0.044% hits. hiPSC single-cell survival, ATPlite luminescence; 100% = ROCK inhibitor wells, 0% = DMSO. survival enhancement, % at 20 µM; in the data active means survival enhancement above about 18%;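 further: cells exposed to compounds for 16 hours before the ATP read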
SENP1 FRET inh: inhibitors of human SENP1 SUMO protease catalytic domain. 360,000 compounds, 0.21% hits. inhibition, % at 10 µM. recombinant SENP1 catalytic domain, CyPet-SUMO1-YPet FRET cleavage. AID 624204;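 active means inhibition at least 30% at 10 µM, raw YFP signal under a set limit, fluorescence ratio 0.5 to 1.5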;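 further: 0% = enzyme with DMSO and 100% = no enzyme wells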
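Controls: no-enzyme wells low, DMSO-plus-enzyme wells high control. Test system: human recombinant His6-tagged SENP1 catalytic domain enzyme. Reagent: SFCypet-SUMO1-SFYpet FRET protein substrate, 25 nM final. Doses: one dose per compound, 10 µM, 0.5% DMSO. Detection: FRET, CFP and YFP emission. Timing: 50 min reaction at room temperature.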
FAS-TE inh conf: FAS thioesterase (human) inhibition, confirmation; shares compounds with FAS-TE inh; inhibition, % at 15 µM; 2,300 compounds, 45% hits; recombinant FAS-TE, OMFH fluorogenic substrate, fluorescence;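 active means compounds inhibiting the enzyme by at least 50% at 15 µM in any one of the replicates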;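 further: 0% = enzyme with DMSO only and 100% = wells lacking enzyme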
Numbers without * were called inactive; / = no result given.

SMILES	FAS-TE inh	Cardio protect	NR3A LBD binder	Arrestin-AP2 inh	hiPSC survival	SENP1 FRET inh	FAS-TE inh conf
CC(C)C(NC(=O)c1ccccc1)C(=O)OCc1cc([N+](=O)[O-])cc2c1OCOC2 (centres undefined)	32	-13	0	3	1	2	/
O=C(CC1C[C@H](C(=O)N2CCOCC2)[C@@]2(CCC3CCCC3)c3[nH]c4ccccc4c3CCN2C1=O)NCCc1ccccn1 (some centres undefined)	80*	-1	2	4	-1	-6	91*
O=C(c1ccc(S(=O)(=O)N2CCCC2)cc1)N1CCC(CN2C(=O)c3cccc4cccc(c34)C2=O)CC1	3	7	0	-1	0	1	/
COC(=O)c1cc(C(=O)NCCN2C(=O)S/C(=C\c3cccs3)C2=O)cc([N+](=O)[O-])c1	60*	-2	-3	44	0	2	5
COCCCNC(=O)CC1C[C@H](C(=O)N2CCOCC2)[C@@]2(CCC3CCCC3)c3[nH]c4ccc(OC)cc4c3CCN2C1=O (some centres undefined)	53*	5	0	-3	-2	2	64*
CC(=O)N1CCOC12CCN(Cc1ccccc1)CC2	-6	1	/	/	-1	-1	/
CC1CCN(C(=O)COC(=O)c2cc([N+](=O)[O-])ccc2N2CCOCC2)CC1	71*	6	-1	33	0	1	82*
O=C(CC(=O)Nc1cccc(Cl)c1)N/N=C\c1ccccc1	4	-9	-11	-1	5	2	/
COC(=O)c1ccc(NC(=O)CCn2c(=O)oc3ccccc32)cc1	-6	2	0	-10	0	-3	/
COc1ccc(NC(=O)N(C)C[C@@H]2OCc3cnnn3CCCC(=O)N([C@H](C)CO)C[C@@H]2C)cc1	-8	3	/	/	1	0	/
Cc1ccc(S(=O)(=O)N2CCC(=O)N([C@H](COCc3ccc(Cl)cc3)C(C)C)CC2)cc1	38	/	/	/	-3	0	/
COc1cc(C2c3c(c(C)c(C)oc3=O)Oc3c(C)c(C)oc(=O)c32)ccc1OS(=O)(=O)c1ccc(C)cc1	84*	27	1	2	-3	-4	22
CCCCCCCCNC(=O)/C(C#N)=C/c1ccccc1[N+](=O)[O-]	57*	-18	-15	30	-1	-1	73*
COc1cc(C(=O)C(=O)N2CCN(c3ccccc3)CC2)cc2ccccc12	/	/	/	/	/	-5	/
Cc1ccccc1CS(=O)(=O)c1nnc([C@H](CC(C)C)NC(=O)OC(C)(C)C)o1	52*	-16	1	-1	-1	1	55*
CC(=O)N1N=C(c2cccc([N+](=O)[O-])c2)OC1c1ccc(Cl)cc1Cl (centres undefined)	53*	4	-13	0	-1	-1	40
CC(C)(C)C(=O)N1CCN(c2ccc([N+](=O)[O-])c(-n3nc(-c4ccccc4)c4ccccc4c3=O)c2)CC1	74*	4	-5	-2	1	-2	9
O=S(=O)(Nc1cccc(-c2ccc(N3CCCCCC3)nn2)c1)c1ccccc1F	56*	-6	-3	-30	0	4	62*
C[C@H](NC(=O)c1nc[nH]c1C(=O)N[C@@H](CCCCNC(=O)OC(C)(C)C)C(=O)OC(C)(C)C)C(=O)OC(C)(C)C	73*	13	-2	5	1	0	62*
O=C(CC12CC3CC(CC(C3)C1)C2)NCC(=O)OCc1cc(=O)oc2ccc3ccccc3c12	55*	3	-1	-13	0	-37	15
Cn1c(Oc2cccnc2CN2CCCC2)nc2cc(-c3cccc(C(F)(F)F)c3)sc2c1=O	0	25	/	/	-2	-17	/
CNc1cncc(-c2cc(OC)c(OC)c(OC)c2)n1	-8	0	/	/	-2	-12	/
Cc1ccc(NS(=O)(=O)c2cccc(C(=O)N/N=C/c3c(C)nn(-c4ccccc4)c3N3CCCC3)c2)c(C)c1	51*	10	5	-4	1	0	19
CC(C)C(=O)N1CCCC1(C)C(=O)Nc1ccc2c(c1)OCO2 (centres undefined)	-9	-6	/	/	2	-1	/
CC(C)C[C@H]1C(=O)N2CCC[C@H]2[C@]2(O)O[C@](NC(=O)[C@@H]3C=C4c5cccc6[nH]c(Br)c(c56)CC4N(C)C3)(C(C)C)C(=O)N12 (some centres undefined)	76*	31	-5	-5	-2	10	24
SMILES	FAS-TE inh	Cardio protect	NR3A LBD binder	Arrestin-AP2 inh	hiPSC survival	SENP1 FRET inh	FAS-TE inh conf
COc1cc(/C=N/Nc2nc(Nc3ccccc3)nc(N3CCCCC3)n2)ccc1OCC(=O)O	0	-11	-2	1	-4	-1	/
CCOC(=O)[C@]12CCCC=C1N(Cc1cccc3ccccc13)C(=O)[C@H](CC(=O)N1CCCC1)C2	4	/	/	/	0	4	/
COc1ccccc1-n1c(=O)c(C#N)c(-c2ccc([N+](=O)[O-])cc2)c2cc(C(=O)c3ccccc3O)cnc21	89*	-6	-2	6	0	-9	14
C/C(=N\NS(=O)(=O)c1ccc(Cl)c([N+](=O)[O-])c1)c1cc2ccccc2o1	54*	-16	10	-4	-1	2	59*
Cc1nn(-c2ccccc2)c2c1C(c1ccc([N+](=O)[O-])cc1)N1C(=N2)C(=O)Nc2ccccc21 (centres undefined)	79*	43	-1	/	0	-43	1
COc1cccc(NC(=O)CN2C(=O)CSc3ccc(S(=O)(=O)N4CCC(C)CC4)cc32)c1	65*	-12	-4	1	1	2	72*
O=C(O)CCN(CC(=O)c1ccc(Cl)cc1)S(=O)(=O)c1ccc([N+](=O)[O-])cc1	75*	0	2	9	2	3	72*
Nc1cc(-c2ccc(OC(F)(F)F)cc2)nn1-c1ccc(Cl)c(Cl)c1	58*	-6	24*	17	-1	0	25
